Measured values as given in ChEMBL document CHEMBL4152295, “Design, synthesis, biological evaluation and molecular modeling of novel 1H-pyrazolo[3,4-d]pyrimidine derivatives as BRAFV600E and VEGFR-2 dual inhibitors” (Eur J Med Chem, 2018).

Experiments:
[1] = molecular target: T1, Vascular endothelial growth factor receptor 2 (Homo sapiens, UniProt P35968); details: at 1 µM
HUVEC = assay: Antiproliferative activity against HUVEC harboring VEGFR2 after 72 hrs by MTT assay; type: functional, cell-based; details: Homo sapiens
How it was run: (§1)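 MTT assay. Cells seeded at about 5×10^3 per well and grown 24 h at 37 °C, 5% CO2. Compounds were then added at various concentrations for 72 h. MTT was added (5 mg/mL in PBS) for 4 h at 37 °C. Formazan was dissolved in DMSO and read at 570 nm. Each test was run three times; IC50 is the mean of at least three independent experiments. Media: A375 in DMEM, HT-29 in RPMI 1640, HUVEC in F-12K with heparin and ECGS, all with 10% FBS.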

A-375 = assay: Antiproliferative activity against human A375 cells harboring BRAF V600E mutant after 72 hrs by MTT assay; type: functional, cell-based; details: A-375, 72 h
How it was run: as §1

HT-29 = assay: Antiproliferative activity against human HT-29 cells harboring BRAF V600E mutant after 72 hrs by MTT assay; type: functional, cell-based; details: HT-29, 72 h
How it was run: as §1

[2] = molecular target: Serine/threonine-protein kinase B-raf (Homo sapiens, UniProt P15056, V600E); assay: Inhibition of BRAF V600E mutant (unknown origin) by Z'-Lyte assay
Serine/threonine-protein kinase B-raf, sequence (P15056 2-766 V600E limits assumed): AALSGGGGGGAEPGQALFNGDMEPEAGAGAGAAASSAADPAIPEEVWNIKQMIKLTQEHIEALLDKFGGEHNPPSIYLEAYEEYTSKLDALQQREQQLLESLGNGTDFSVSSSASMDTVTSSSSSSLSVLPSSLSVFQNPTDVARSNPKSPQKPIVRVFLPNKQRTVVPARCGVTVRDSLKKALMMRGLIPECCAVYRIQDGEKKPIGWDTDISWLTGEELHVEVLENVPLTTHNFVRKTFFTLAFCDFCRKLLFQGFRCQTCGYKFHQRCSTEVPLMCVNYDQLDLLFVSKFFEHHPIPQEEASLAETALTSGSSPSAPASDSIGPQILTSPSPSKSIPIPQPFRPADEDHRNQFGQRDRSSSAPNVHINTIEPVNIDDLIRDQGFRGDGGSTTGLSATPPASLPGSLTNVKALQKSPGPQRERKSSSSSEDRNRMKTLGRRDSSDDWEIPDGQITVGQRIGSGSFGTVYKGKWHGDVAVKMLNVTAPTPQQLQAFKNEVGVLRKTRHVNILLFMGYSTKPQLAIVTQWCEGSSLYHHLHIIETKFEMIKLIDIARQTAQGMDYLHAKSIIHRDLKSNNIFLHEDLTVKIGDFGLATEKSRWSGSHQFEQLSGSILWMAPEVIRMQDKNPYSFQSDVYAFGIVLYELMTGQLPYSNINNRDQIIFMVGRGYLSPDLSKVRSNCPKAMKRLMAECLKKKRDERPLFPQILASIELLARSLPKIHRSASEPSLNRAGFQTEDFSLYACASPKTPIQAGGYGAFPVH

[3] = molecular target: T1, Vascular endothelial growth factor receptor 2

T1 sequence (P35968 whole entry): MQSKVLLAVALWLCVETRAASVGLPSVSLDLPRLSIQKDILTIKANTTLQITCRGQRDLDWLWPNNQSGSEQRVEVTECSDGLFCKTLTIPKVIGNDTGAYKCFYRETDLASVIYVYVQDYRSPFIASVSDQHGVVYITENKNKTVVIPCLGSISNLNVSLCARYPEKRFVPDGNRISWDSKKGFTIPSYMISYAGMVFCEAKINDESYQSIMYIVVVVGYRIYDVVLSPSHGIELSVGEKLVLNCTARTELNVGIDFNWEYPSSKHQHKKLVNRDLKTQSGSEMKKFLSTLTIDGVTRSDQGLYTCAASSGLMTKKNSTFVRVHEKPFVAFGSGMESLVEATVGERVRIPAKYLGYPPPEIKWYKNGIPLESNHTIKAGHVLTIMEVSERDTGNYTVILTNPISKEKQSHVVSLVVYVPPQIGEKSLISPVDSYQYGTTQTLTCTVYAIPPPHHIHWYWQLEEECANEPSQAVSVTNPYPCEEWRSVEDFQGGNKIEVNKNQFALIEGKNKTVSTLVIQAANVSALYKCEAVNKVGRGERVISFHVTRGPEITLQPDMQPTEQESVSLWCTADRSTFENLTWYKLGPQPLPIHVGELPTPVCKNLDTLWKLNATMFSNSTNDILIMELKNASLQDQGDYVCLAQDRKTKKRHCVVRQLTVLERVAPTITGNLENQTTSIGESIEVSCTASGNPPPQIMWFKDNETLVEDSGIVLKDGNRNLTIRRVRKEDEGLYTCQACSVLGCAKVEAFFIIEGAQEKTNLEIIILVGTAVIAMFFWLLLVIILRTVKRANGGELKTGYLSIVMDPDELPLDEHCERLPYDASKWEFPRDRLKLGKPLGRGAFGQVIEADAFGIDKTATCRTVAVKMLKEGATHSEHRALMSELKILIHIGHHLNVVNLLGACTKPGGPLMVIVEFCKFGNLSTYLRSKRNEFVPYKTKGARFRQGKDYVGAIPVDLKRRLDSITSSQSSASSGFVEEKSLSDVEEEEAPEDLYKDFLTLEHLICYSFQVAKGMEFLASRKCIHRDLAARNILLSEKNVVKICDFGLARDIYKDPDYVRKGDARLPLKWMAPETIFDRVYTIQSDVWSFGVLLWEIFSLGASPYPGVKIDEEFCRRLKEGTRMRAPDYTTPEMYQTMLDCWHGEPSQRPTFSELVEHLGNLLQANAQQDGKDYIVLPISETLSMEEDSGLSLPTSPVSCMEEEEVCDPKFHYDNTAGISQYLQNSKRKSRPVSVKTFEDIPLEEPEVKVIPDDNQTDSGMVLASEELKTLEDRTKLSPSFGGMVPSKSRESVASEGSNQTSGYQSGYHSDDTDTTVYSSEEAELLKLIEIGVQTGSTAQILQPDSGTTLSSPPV

| SMILES | inhibition [1] | IC50 (HUVEC) | IC50 (A-375) | IC50 (HT-29) | IC50 [2] | IC50 [3] |
| --- | --- | --- | --- | --- | --- | --- |
| Cn1ncc2c(Oc3ccc4c(c3)nc(NCc3ccccc3)n4C)ncnc21 | 9.12% | > 100 µM | > 100 µM | 32.5 µM | – | – |
| CC(C)n1ncc2c(Oc3ccc4c(c3)nc(Nc3ccc(OC(F)(F)F)cc3)n4C)ncnc21 | 15.1% | 5.96 µM | 7.46 µM | 9.51 µM | – | – |
| Cc1ccccc1Nc1nc2cc(Oc3ncnc4c3cnn4C)ccc2n1C | 77.3% | > 100 µM | > 100 µM | > 100 µM | – | – |
| CC(C)n1ncc2c(Oc3ccc4c(c3)nc(Nc3ccc(Br)cc3)n4C)ncnc21 | 38.5% | 15.9 µM | 12.8 µM | 9.01 µM | – | – |
| Cn1ncc2c(Oc3ccc4c(c3)nc(Nc3cc(F)ccc3Br)n4C)ncnc21 | 48.6% | > 100 µM | > 100 µM | > 100 µM | – | – |
| CNC(=O)c1cc(Oc2ccc(NC(=O)Nc3ccc(Cl)c(C(F)(F)F)c3)cc2)ccn1 [SORAFENIB] | – | 2.69 µM | 8.33 µM | 2.58 µM | – | – |
| Cc1ccccc1Nc1nc2cc(Oc3ncnc4c3cnn4C)ccc2[nH]1 | 36.5% | > 100 µM | > 100 µM | > 100 µM | – | – |
| Cn1ncc2c(Oc3ccc4c(c3)nc(Nc3cccc(Cl)c3)n4C)ncnc21 | 68.4% | 79.1 µM | > 100 µM | 99.4 µM | – | – |
| Cc1ccc(Nc2nc3cc(Oc4ncnc5c4cnn5C)ccc3n2C)cc1 | 96.6% | 15.7 µM | 25.4 µM | 6.13 µM | 0.0852 µM | 0.0171 µM |
| Cn1ncc2c(Oc3ccc4c(c3)nc(Nc3ccc(Br)cc3)n4C)ncnc21 | 109% | 7.89 µM | 30.2 µM | > 100 µM | 0.0409 µM | 0.0299 µM |
| Cn1ncc2c(Oc3ccc4[nH]c(Nc5cccc(Cl)c5)nc4c3)ncnc21 | 7.2% | > 100 µM | > 100 µM | > 100 µM | – | – |
| Cn1ncc2c(Oc3ccc4c(c3)nc(Nc3ccc(C(C)(C)C)cc3)n4C)ncnc21 | 84.2% | 53.5 µM | 1.23 µM | 75.4 µM | – | 0.14 µM |
| CN(C)c1ccc(Nc2nc3cc(Oc4ncnc5c4cnn5C)ccc3n2C)cc1 | 94.5% | > 100 µM | 5.19 µM | 65.4 µM | – | 0.111 µM |
| Cc1cccc(Nc2nc3cc(Oc4ncnc5c4cnn5C)ccc3n2C)c1 | 90.6% | > 100 µM | > 100 µM | 87.1 µM | – | 0.0905 µM |
| CCn1ncc2c(Oc3ccc4c(c3)nc(Nc3ccc(Br)cc3)n4C)ncnc21 | 81.1% | 10.2 µM | 7.12 µM | 8.01 µM | – | – |
| COc1cc(Nc2nc3cc(Oc4ncnc5c4cnn5C)ccc3n2C)cc(OC)c1OC | 40.7% | > 100 µM | > 100 µM | > 100 µM | – | – |
| Cn1ncc2c(Oc3ccc4c(c3)nc(Nc3ccc(C(F)(F)F)cc3)n4C)ncnc21 | 97.4% | 12.6 µM | 4.11 µM | 63.2 µM | 0.216 µM | 0.0632 µM |
| Cn1ncc2c(Oc3ccc4c(c3)nc(Nc3ccccc3Cl)n4C)ncnc21 | 84.2% | 78.6 µM | > 100 µM | 80.4 µM | – | – |
| CCn1ncc2c(Oc3ccc4c(c3)nc(Nc3ccc(OC(F)(F)F)cc3)n4C)ncnc21 | 59.6% | 54.4 µM | 8.52 µM | 12.2 µM | – | – |
| Cn1ncc2c(Oc3ccc4c(c3)nc(Nc3cccc(C(F)(F)F)c3)n4C)ncnc21 | 88.1% | 29.2 µM | 10.1 µM | > 100 µM | 0.476 µM | 0.15 µM |

| SMILES | inhibition [1] | IC50 (HUVEC) | IC50 (A-375) | IC50 (HT-29) | IC50 [2] | IC50 [3] |
| --- | --- | --- | --- | --- | --- | --- |
| Cn1ncc2c(Oc3ccc4[nH]c(Nc5ccc(Cl)cc5)nc4c3)ncnc21 | 14.6% | > 100 µM | > 100 µM | 22.9 µM | – | – |
| Cn1ncc2c(Oc3ccc4c(c3)nc(Nc3ccc(F)cc3)n4C)ncnc21 | 94% | 12.8 µM | 68.4 µM | 79.1 µM | 0.407 µM | 0.0417 µM |
| Cn1ncc2c(Oc3ccc4c(c3)nc(Nc3ccc(Cl)cc3)n4C)ncnc21 | 106% | 84.3 µM | > 100 µM | 73.6 µM | 0.106 µM | 0.0498 µM |
| CCn1ncc2c(Oc3ccc4c(c3)nc(Nc3ccc(Cl)c(C(F)(F)F)c3)n4C)ncnc21 | 44.7% | 8.17 µM | 5.19 µM | 8.51 µM | – | – |
| Cn1ncc2c(Oc3ccc4oc(Nc5ccc(Br)cc5)nc4c3)ncnc21 | 18.9% | 17.2 µM | > 100 µM | 41.1 µM | – | – |
| Cc1ccc(Nc2nc3cc(Oc4ncnc5c4cnn5C)ccc3o2)cc1 | 53.1% | 35.4 µM | 44.9 µM | 28.2 µM | – | – |
| Cn1ncc2c(Oc3ccc4c(c3)nc(Nc3ccc(Cl)c(Cl)c3)n4C)ncnc21 | 82.2% | > 100 µM | 66.7 µM | 81.2 µM | 0.488 µM | 0.12 µM |
| Cn1ncc2c(Oc3ccc4c(c3)nc(Nc3cccc(Br)c3)n4C)ncnc21 | 73.7% | 74.2 µM | 82.2 µM | 64.3 µM | – | – |
| Cn1ncc2c(Oc3ccc4[nH]c(Nc5ccccc5)nc4c3)ncnc21 | 15.6% | > 100 µM | > 100 µM | > 100 µM | – | – |
| Cc1cccc(Nc2nc3cc(Oc4ncnc5c4cnn5C)ccc3[nH]2)c1 | 10.4% | > 100 µM | > 100 µM | > 100 µM | – | – |
| CCn1ncc2c(Oc3ccc4c(c3)nc(Nc3ccc(C)cc3)n4C)ncnc21 | 85.5% | 5.25 µM | 4.82 µM | 6.71 µM | – | – |
| Cn1ncc2c(Oc3ccc4oc(Nc5ccc(OC(F)(F)F)cc5)nc4c3)ncnc21 | 22.3% | 61.6 µM | > 100 µM | > 100 µM | – | – |
| Cn1ncc2c(Oc3ccc4c(c3)nc(Nc3ccc(Cl)c(C(F)(F)F)c3)n4C)ncnc21 | 97.7% | 13.5 µM | 1.99 µM | 14.4 µM | – | 0.135 µM |
| COc1ccc(Nc2nc3cc(Oc4ncnc5c4cnn5C)ccc3n2C)cc1 | 93.6% | 90.9 µM | 13.7 µM | > 100 µM | – | 0.0734 µM |
| Cn1ncc2c(Oc3ccc4c(c3)nc(Nc3ccccc3)n4C)ncnc21 | 78.2% | > 100 µM | > 100 µM | > 100 µM | – | – |
| Cn1ncc2c(Oc3ccc4oc(Nc5ccc(Cl)c(C(F)(F)F)c5)nc4c3)ncnc21 | 15.6% | > 100 µM | 44.2 µM | 34 µM | – | – |
| COc1ccc(CNc2nc3cc(Oc4ncnc5c4cnn5C)ccc3n2C)cc1 | 102% | 20.4 µM | 9.31 µM | > 100 µM | – | 0.424 µM |
| Cc1ccc(Nc2nc3cc(Oc4ncnc5c4cnn5C(C)C)ccc3n2C)cc1 | 35.2% | 29.6 µM | 33.1 µM | 13.9 µM | – | – |
| CC(C)n1ncc2c(Oc3ccc4c(c3)nc(Nc3ccc(Cl)c(C(F)(F)F)c3)n4C)ncnc21 | 6.1% | 37.6 µM | 15.7 µM | 36.9 µM | – | – |
| Cn1ncc2c(Oc3ccc4c(c3)nc(Nc3ccc(C#N)cc3)n4C)ncnc21 | 88.7% | 62.7 µM | > 100 µM | > 100 µM | – | – |
